Sampled rows, rich in hits. Any-hit rate of the full collection: about 9.6%.
L major viab: reduces viability of Leishmania major promastigotes. 200,000 compounds, 9% hits. inhibition, % at 10 µM. resazurin fluorescence viability; in the data active means inhibition above about 50%;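 further: promastigotes grown with compound for 44 hours at 28 °C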
PTEN del growth: PTEN-deleted cell growth suppression; HCT116 PTEN-null viability, CellTiter-Glo, 60 h; stronger effect = lower value; viability, % at 10 µM; 140,000 compounds, 1.2% hits; AID 827;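 active means viability at or below a set limit, 4 SD under the median of all tested compounds, cut at about 3.7% in these data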;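 further: PTEN knockout HCT116 line with beta catenin targeted HCT116 as companion control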
bCat KO growth: beta-catenin-lacking colon tumor cell growth suppression. HCT116 beta-catenin knockout viability, CellTiter-Glo, 60 h; stronger effect = lower value. viability, % at 10 µM. 140,000 compounds, 1.5% hits. AID 818;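 active means viability at or under a set limit, the compound median less 4 SD, cut at about 6% in these data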
PMI activator: phosphomannose isomerase (human) activation. purified human PMI, coupled resazurin fluorescence, 20 min; stronger effect = higher value; 1 = vehicle control, 0 substrate-free wells. activation factor at 20 µM. 190,000 compounds, 0.005% hits. AID 1214;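 active means activation factor of 2 or more at 20 µM, relative to plate controls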
Target sequence (P34949 whole entry, looked up): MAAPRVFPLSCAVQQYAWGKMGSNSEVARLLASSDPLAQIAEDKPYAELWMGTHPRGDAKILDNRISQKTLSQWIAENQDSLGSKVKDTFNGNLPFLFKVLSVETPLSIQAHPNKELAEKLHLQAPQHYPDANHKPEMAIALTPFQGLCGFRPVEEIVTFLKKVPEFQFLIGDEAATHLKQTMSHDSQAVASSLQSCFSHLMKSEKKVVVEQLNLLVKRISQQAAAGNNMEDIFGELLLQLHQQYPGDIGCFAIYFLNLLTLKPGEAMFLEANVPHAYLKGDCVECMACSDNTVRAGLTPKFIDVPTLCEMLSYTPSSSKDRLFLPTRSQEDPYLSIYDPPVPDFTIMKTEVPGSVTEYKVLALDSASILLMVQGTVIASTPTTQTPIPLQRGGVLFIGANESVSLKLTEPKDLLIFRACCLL
PMI act satM6P: activators of human phosphomannose isomerase at near-saturating mannose 6-phosphate; activation factor at 20 µM; coupled PMI enzyme assay, resazurin fluorescence, 20 min; stronger effect = higher value; 1 = untreated enzyme, 0 = substrate-free blank; 190,000 compounds, 0.34% hits; P34949;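 active means activation factor of 2 or more at 20 µM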
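Test system – human PMI in coupled enzyme assay · Timing – 20 min incubation at room temperature · Detection – Diaphorase-driven resazurin-to-resorufin fluorescence, excitation 544, emission 590 nm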
Of the large screens only hits and unclear results are named; the others gave an inactive call.

O=C(NCc1ccco1)C1CCN(Cc2ccc(F)cc2)CC1	L major viab 91
COc1ccc(NC(=S)N(CCc2c(C)[nH]c3ccccc23)Cc2cccnc2)cc1	L major viab 100.2
C/C(=N\Nc1cccc(C(=O)O)c1)c1cc2ccccc2o1	none (no result: PTEN del growth, bCat KO growth)
COc1ccccc1NS(=O)(=O)c1ccc(N/N=C/c2c(C)nn(-c3ccccc3)c2N2CCCC2)c([N+](=O)[O-])c1	L major viab 99.7
CCOc1ccc2nc(-c3cc(NC(C)=O)ccc3O)sc2c1	none (no result: PTEN del growth, bCat KO growth)
CC(C)C(NC(=O)c1ccc(F)cc1)C(=O)Nc1cccnc1 (configuration not stated)	none (no result: PTEN del growth, bCat KO growth)
CCOC(=O)c1sc2nc(C)nc(SCC(=O)NC(C)CCc3ccccc3)c2c1C (configuration not stated)	L major viab 95.9
O=C(Nc1ccc2c(c1)OCO2)C(c1ccc(Cl)cc1)N1CCN(C(=O)c2ccco2)CC1 (configuration not stated)	L major viab 50.4
O=[N+]([O-])c1ccccc1NCCNS(=O)(=O)c1ccc(Cl)cc1	none
Cc1cccc(-n2c(=O)[nH]c3c(C(N)=O)nc(CC(C)C)nc32)c1	L major viab 50
Cc1cccc(-c2nsc(SCC(=O)NCc3ccc4c(c3)OCO4)n2)c1	none
CCOC(=O)C1CCC(CNCc2ccc(Cl)cc2)CC1 (configuration not stated)	L major viab 92
COc1ccc(C2OC(=O)CC2C(=O)NCc2ccccc2Cl)cc1OC (configuration not stated)	none (no result: PTEN del growth, bCat KO growth)
O=C(Cn1c(=O)oc2cc(S(=O)(=O)N3CCCC3)ccc21)N1CCN(C2CCCCC2)CC1	L major viab 84.8
COc1ccccc1N1CCN(C(=O)Nc2cccc(Cl)c2)CC1	L major viab 78 (no result: PTEN del growth)
C=CCn1c(=O)[nH]c2cc(C(=O)N3CCN(c4cc(C)ccc4C)CC3)ccc2c1=O	none
O=S(=O)(Nc1ccc2c(c1)nc1n2CCN(Cc2ccccc2)C1)c1ccc(Cl)cc1	L major viab 96.9, PMI act satM6P 2.2
CC(/C=C/c1ccccc1)=N/NC(=O)CNC(=O)c1ccccc1F	none (no result: PTEN del growth, bCat KO growth)
CCCc1[nH]nc2c1C(c1ccc(O)c(OC)c1)C(C#N)=C(N)O2 (configuration not stated)	L major viab 80
Cc1ccc(Cl)cc1N1CCN(C(=O)c2ccc(NS(=O)(=O)c3c(C)noc3C)cc2)CC1	L major viab 96
Cc1cc(C)cc(NC(=O)C(Nc2ccccc2)c2ccccc2)c1 (configuration not stated)	none
CCOC(=O)c1ccc(NC(=O)C2(c3ccccc3)CCOCC2)cc1	none
CCn1c2ccccc2c2cc(NC(=O)COc3ccccc3)ccc21	none
O=C(NCc1ccco1)C1CCN(C(=O)c2cc3sccc3n2Cc2ccc(F)cc2)CC1	L major viab 79
Cc1nnc(SCC(=O)Nc2ccc(Cl)cn2)s1	L major viab 57
O=C(O)c1cccc(S(=O)(=O)Nc2ccc(S(=O)(=O)N3CCOCC3)cc2)c1	none (no result: PTEN del growth, bCat KO growth)
CN(C)c1ccc(-c2n[nH]c(=S)n2-c2ccccc2)cc1	none (no result: PTEN del growth, bCat KO growth)
CC(C)Sc1nnc(CNC(=O)C23CC4CC(CC(C4)C2)C3)n1C1CCCCC1	none
CCOC(=O)Cc1cnc(NC(=O)CSc2nc(C)c(CC)c(=O)[nH]2)s1	none (no result: PTEN del growth, bCat KO growth)
O=C(CCCCN1CCCCC1)c1ccc2c(c1)Cc1ccccc1-2	L major viab 100 (no result: PTEN del growth, bCat KO growth)
Fc1ccc(Cn2nnnc2CN2CCN(C3CCCCC3)CC2)cc1	L major viab 86.1
Cc1[nH]c2ccc(F)cc2c1CCN(Cc1cccnc1)C(=S)Nc1ccc(F)cc1	L major viab 100.4 (no result: PTEN del growth, bCat KO growth)
COc1cc(C(=O)NC(=S)N(C)Cc2ccccc2)cc(OC)c1OC	none (no result: PTEN del growth, bCat KO growth)
O=C(NC(=S)Nc1ccc(NC(=O)c2cccs2)cc1)c1cc2ccccc2o1	L major viab 85.3
O=C(NCCCN1CCOCC1)c1ccc(Br)s1	none
CCOc1c2ccc(C(=O)N[C@H](C)C3CCCCC3)cc2nn1CC	none
O=C(NCc1cccnc1)c1cc(Sc2cccc(Cl)c2)nc2ccccc12	L major viab 68.4
COc1ccc(-c2cc(N)n(S(=O)(=O)c3ccc(F)cc3)n2)cc1OC	L major viab 51.1
CN(Cc1ccncn1)C(=O)CC1C(=O)NCCN1Cc1cccc(Oc2ccccc2)c1 (configuration not stated)	L major viab 94.7 (no result: PTEN del growth, bCat KO growth)
O=C(NC(c1ccccc1)c1c(O)ccc2ccccc12)c1ccccc1Cl (configuration not stated)	L major viab 100
C=CCSc1nnc(NC(=O)c2cccc(S(=O)(=O)N(C)c3ccccc3)c2)s1	L major viab 63
Cc1ccccc1OCc1n(CC(=O)OC2CC(C)CCC2C(C)C)c2ccccc2[n+]1C (configuration not stated)	L major viab 101 (no result: PTEN del growth, bCat KO growth)
COc1ccccc1/C=C1/C(=O)N(c2cc(C)cc(C)c2)C(c2cccc([N+](=O)[O-])c2)S1(=O)=O (configuration not stated)	none
Cc1cc(NS(=O)(=O)c2ccc(NC(=S)NC(=O)c3ccc(Br)cc3)cc2)no1	none
COc1ccccc1NS(=O)(=O)c1cccc(C(=O)N/N=C/c2cn(-c3ccccc3)nc2-c2ccccc2)c1	L major viab 53.2
C=CCn1c(C)cc(C(=O)CSc2nc3ccccc3c(=O)[nH]2)c1C	none
Cc1cc(C(F)F)n2ncc(C(=O)O)c2n1	none
CC(=O)Nc1ccc(N(C(=O)Cn2nnc3ccccc32)C(C(=O)NC2CCCC2)c2ccc(O)c(O)c2)cc1 (configuration not stated)	none (no result: PTEN del growth, bCat KO growth)
COCC(=O)Nc1nc(-c2ccc([N+](=O)[O-])cc2)cs1	none (no result: PTEN del growth, bCat KO growth)
COc1cc(C(=O)NCCCc2nc3ccccc3n2Cc2cc(C)ccc2C)cc(OC)c1OC	L major viab 69
CCc1nnc(NC(=O)c2ccc3ccccc3n2)s1	L major viab 55.9 (no result: PTEN del growth, bCat KO growth)
CSc1cccc(-n2cc(-c3ccc4c(c3)OCO4)[nH]c2=O)c1	PMI act satM6P 2.1
Cc1ccc(C(=O)c2oc3nc(C)cc(C)c3c2N)cc1	L major viab 64
CCn1c(=O)cc(SCC(=O)NCc2ccccn2)c2ccccc21	none
c1ccc(-c2ccc(-c3cn4c(n3)CCC4)cc2)cc1	none
CN(C)C(=O)C(=O)c1cccn1-c1cccc(Cl)c1C#N	none (no result: PTEN del growth, bCat KO growth)
CCn1c(SCc2cccc(F)c2)nc2c(c1=O)SCC2	none (no result: PTEN del growth, bCat KO growth)
CC(C)(O)C(=O)NNC(=S)Nc1cccc(C(F)(F)F)c1	none (no result: PTEN del growth, bCat KO growth)
CCc1cccc(CC)c1NC(=O)COn1nnc2ccc(C(F)(F)F)cc21	none
O=C(CN1CCN(c2ccccn2)CC1)Nc1ccccc1	none
COc1cccc(N2CCN(c3ncnc4c3cnn4-c3ccc(C)cc3C)CC2)c1	PTEN del growth 3.1, bCat KO growth 1.7
CCNc1nc(NC(C)C)nc(N(C#N)CCOc2ccc(Cl)cc2Cl)n1	L major viab 96.8
CCOc1ccccc1Nc1nc(-c2sc(NC(=O)c3ccccc3)nc2C)cs1	L major viab 100
O=C(O)c1cccc(Oc2ccc([N+](=O)[O-])cc2)c1	L major viab 59
CC1=NN(c2ccccc2)C(=O)/C1=C/c1cc2cc(C)ccc2nc1N1CCCCC1	L major viab 90.0

High-throughput results (PubChem BioAssay)
